Source: ChEMBL document CHEMBL4673340 (J Med Chem, 2020)
pEC50, pIC50: −log10 of the molar value. Active and inactive are the calls of the source. The calls are words filed in the database; no cut-off is given here.

Legend:
NCI-H209 [1] = assay: Potentiation of TMZ-induced antitumor activity against human NCI-H209 cells xenografted in BALB/c nude mouse assessed as inhibition of tumor growth at […], po BID for 28 days and co-treated with 50 mg/kg, po QD TMZ for 5 consecutive days at start of study and again 14 days later; type: functional, organism-based; conditions: time 28.0 day
[2] = Ratio of drug level in brain to plasma of C57BL/6 mouse brain at 10 mg/kg, po after 4 hrs; type: ADME, organism-based
Procedure, shortened: (§1)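 C57BL/6 mice were given 10 mg/kg po in 0.5% MC and sampled at 1, 2 and 4 h. Brain was homogenized in 3 volumes of saline, and brain and plasma were protein-precipitated with acetonitrile, then measured by LC-MS/MS. Brain (ng/g) was expressed as a percentage of plasma (ng/mL). Values are means of three mice.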

MDA-MB-436 [3] = assay: Antitumor activity against human MDA-MB-436 cells xenografted in BALB/c nude mouse assessed as inhibition of tumor growth at 1.6 to […], po BID for 28 days followed by treatment was interruption and monitored for additional 2 months; type: functional, organism-based; conditions: dose lower […], dose upper […], time 28.0 day
[4] = Ratio of drug level in brain to plasma of C57BL/6 mouse brain at 10 mg/kg, po after 1 hrs; type: ADME, organism-based; procedure, shortened: as §1
[5] = Drug level in C57BL/6 mouse brain at 10 mg/kg, po after 1 hrs; type: ADME, organism-based; conditions: read-out: Drug uptake
Procedure, shortened: (§2)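 C57BL/6 mice (n=3) dosed orally at 10 mg/kg in 0.5% MC. Plasma and brain are sampled at 1, 2 and 4 h. Brain is homogenized in 3 volumes of saline, then acetonitrile protein precipitation; plasma is likewise precipitated. Both are analysed by LC–MS/MS and reported as means.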

[6] = Drug level in C57BL/6 mouse brain at 10 mg/kg, po after 4 hrs; type: ADME, organism-based; conditions: read-out: Drug uptake; procedure, shortened: as §2
[7] = Toxicity in BALB/c nude mouse xenografted with human NCI-H209 cells assessed as drug tolerability at […], po BID for 28 days and co-treated with 50 mg/kg, po QD TMZ for 5 consecutive days at start of study and again 14 days later relative to TMZ alone; type: organism-based; conditions: in vivo, dose 0.75 mg/kg, time 28 day
[8] = Drug level in C57BL/6 mouse plasma at 10 mg/kg, po after 2 hrs; type: ADME, organism-based; procedure, shortened: as §2
[9] = target: Solute carrier organic anion transporter family member 1B3 (Homo sapiens, UniProt Q9NPD5); assay: Inhibition of OATP1B3 (unknown origin)
Chain of Solute carrier organic anion transporter family member 1B3 (Q9NPD5 whole entry): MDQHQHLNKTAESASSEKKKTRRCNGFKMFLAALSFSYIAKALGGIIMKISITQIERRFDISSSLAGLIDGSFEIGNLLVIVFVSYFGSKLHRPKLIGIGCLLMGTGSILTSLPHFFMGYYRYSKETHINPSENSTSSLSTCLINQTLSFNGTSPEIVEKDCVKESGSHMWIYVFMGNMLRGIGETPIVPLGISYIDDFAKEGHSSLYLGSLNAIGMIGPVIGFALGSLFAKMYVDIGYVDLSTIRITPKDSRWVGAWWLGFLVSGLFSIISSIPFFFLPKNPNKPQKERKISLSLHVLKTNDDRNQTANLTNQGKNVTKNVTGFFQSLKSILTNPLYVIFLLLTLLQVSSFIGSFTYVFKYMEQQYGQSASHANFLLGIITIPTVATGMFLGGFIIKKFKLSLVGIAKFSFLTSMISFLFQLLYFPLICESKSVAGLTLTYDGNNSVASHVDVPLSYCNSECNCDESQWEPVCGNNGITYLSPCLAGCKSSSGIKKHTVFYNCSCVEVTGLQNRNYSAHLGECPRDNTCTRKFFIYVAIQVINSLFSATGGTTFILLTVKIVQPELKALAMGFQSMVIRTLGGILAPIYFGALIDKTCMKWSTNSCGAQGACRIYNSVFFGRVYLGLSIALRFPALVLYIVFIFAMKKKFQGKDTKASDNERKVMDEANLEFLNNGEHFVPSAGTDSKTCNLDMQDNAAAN

BCRP = BCRP (Homo sapiens, UniProt Q9UNQ0); assay: Inhibition of BCRP (unknown origin) at 30 uM; conditions: not told
Chain of BCRP (Q9UNQ0 whole entry): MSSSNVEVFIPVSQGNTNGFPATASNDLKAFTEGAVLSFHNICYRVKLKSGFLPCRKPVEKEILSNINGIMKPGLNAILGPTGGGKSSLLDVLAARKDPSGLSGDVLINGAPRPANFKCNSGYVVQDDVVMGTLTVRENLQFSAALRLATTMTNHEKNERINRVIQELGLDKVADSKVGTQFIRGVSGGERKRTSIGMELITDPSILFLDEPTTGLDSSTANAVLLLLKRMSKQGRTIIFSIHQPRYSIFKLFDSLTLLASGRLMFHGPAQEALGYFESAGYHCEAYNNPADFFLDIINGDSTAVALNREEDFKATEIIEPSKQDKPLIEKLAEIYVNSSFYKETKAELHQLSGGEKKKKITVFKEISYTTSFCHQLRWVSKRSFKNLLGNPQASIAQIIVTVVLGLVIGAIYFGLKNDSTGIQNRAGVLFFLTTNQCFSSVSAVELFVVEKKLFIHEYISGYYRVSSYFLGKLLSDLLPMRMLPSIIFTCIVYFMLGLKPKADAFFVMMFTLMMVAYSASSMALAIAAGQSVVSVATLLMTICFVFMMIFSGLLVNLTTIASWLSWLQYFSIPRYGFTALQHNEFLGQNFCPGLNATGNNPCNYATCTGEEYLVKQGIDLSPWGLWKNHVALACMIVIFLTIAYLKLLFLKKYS

[10] = Cmax in Beagle dog at 2 mg/kg, po by LC-MS/MS analysis; type: ADME, organism-based, Canis lupus familiaris; design: route oral, dose 2 mg/kg; conditions: in vivo
Procedure, shortened: (§3)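 Three Beagle dogs; iv dose 1 mg/kg in 25% DMA in water; oral dose 2 mg/kg in 0.5% CMC-Na. Plasma drug concentrations are measured by LC–MS/MS. Values are the mean of three dogs.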

[11] = Half life in Beagle dog at 1 mg/kg, iv by LC-MS/MS analysis; type: ADME, organism-based, Canis lupus familiaris; conditions: in vivo; procedure, shortened: as §3
[12] = Volume of distribution at steady state in Sprague-Dawley rat at 2 mg/kg, iv by LC-MS/MS analysis; type: ADME, organism-based; conditions: in vivo, read-out: Vdss
Procedure, shortened: (§4)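 Pharmacokinetics in Sprague-Dawley rats, three per group. iv 2 mg/kg in 38% DMA in water; po 5 mg/kg. Plasma was protein-precipitated, diluted with water and analysed by LC-MS/MS using an acetonitrile/0.1% formic acid gradient. Values are means of three rats.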

[13] = Clearance in Sprague-Dawley rat at 2 mg/kg, iv by LC-MS/MS analysis; type: ADME, organism-based; conditions: in vivo
Procedure, shortened: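 Sprague-Dawley rats (n=3) get 2 mg/kg iv formulated in 38% DMA in water. Plasma is protein-precipitated and quantified by LC–MS/MS (C18, acetonitrile/0.1% formic acid gradient). Parameters are means of the three rats.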

[14] = Volume of distribution at steady state in ICR mouse at 1 mg/kg, iv by LC-MS/MS analysis; type: ADME, organism-based; conditions: in vivo, read-out: Vdss
Procedure, shortened: (§5)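 Three ICR mice per arm. iv dose 1 mg/kg in 5% DMA in water; oral dose 10 mg/kg in 0.5% MC. Plasma was processed by protein precipitation, diluted with water and quantified by LC-MS/MS (C18 column, acetonitrile/0.1% formic acid gradient). Values are means of three animals.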

[15] = AUC (0 to infinity) in ICR mouse at 1 mg/kg, iv by LC-MS/MS analysis; type: ADME, organism-based; design: route intravenous, time infinity, dose 1 mg/kg; conditions: in vivo
Procedure, shortened: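 Male/female unspecified ICR mice, n=3 per route. Intravenous 1 mg/kg in 5% DMA in water; oral 10 mg/kg in 0.5% MC. Plasma is processed by protein precipitation and analysed by LC–MS/MS using an acetonitrile/0.1% formic acid gradient. Values are means of the three animals.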

MDA-MB-231 = assay: Antiproliferation activity against human MDA-MB-231 cells incubated for 7 days by CellTiter-Glo luminescent cell viability assay; type: functional, cell-based; conditions: MDA-MB-231, 168 h
Procedure, shortened: (§6)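 Seeding density is set per line for log growth over 7 days. Cells attach 16 h, then are treated in duplicate with a 10-point dilution series for 7 days. CellTiter-Glo luminescence (ATP) is read, and viability is expressed relative to mock-treated control. EC50 is the mean of three independent experiments run in triplicate.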

[16] = Clearance in rat liver microsomes; type: ADME, Microsome
[17] = Clearance in human liver microsomes; type: ADME, Microsome
Cytochrome P450 3A4 = Cytochrome P450 3A4 (Homo sapiens, UniProt P08684); assay: Inhibition of CYP3A4 (unknown origin); type: ADME
Chain of Cytochrome P450 3A4 (P08684 whole entry): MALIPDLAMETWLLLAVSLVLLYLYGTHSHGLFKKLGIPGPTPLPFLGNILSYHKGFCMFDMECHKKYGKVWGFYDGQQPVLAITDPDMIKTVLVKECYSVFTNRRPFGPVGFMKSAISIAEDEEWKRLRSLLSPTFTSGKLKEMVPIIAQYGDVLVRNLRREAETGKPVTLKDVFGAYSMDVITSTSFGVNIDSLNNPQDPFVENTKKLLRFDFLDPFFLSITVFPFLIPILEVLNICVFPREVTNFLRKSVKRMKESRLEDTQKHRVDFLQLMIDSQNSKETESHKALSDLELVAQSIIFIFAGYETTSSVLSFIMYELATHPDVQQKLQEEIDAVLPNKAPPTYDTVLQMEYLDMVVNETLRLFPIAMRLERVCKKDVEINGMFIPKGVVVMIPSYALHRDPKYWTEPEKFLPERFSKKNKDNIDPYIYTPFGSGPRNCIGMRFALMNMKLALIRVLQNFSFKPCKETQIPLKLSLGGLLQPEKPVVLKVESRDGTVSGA

Cytochrome P450 1A2 = Cytochrome P450 1A2 (Homo sapiens, UniProt P05177); assay: Inhibition of CYP1A2 (unknown origin); type: ADME
Chain of Cytochrome P450 1A2 (P05177 whole entry): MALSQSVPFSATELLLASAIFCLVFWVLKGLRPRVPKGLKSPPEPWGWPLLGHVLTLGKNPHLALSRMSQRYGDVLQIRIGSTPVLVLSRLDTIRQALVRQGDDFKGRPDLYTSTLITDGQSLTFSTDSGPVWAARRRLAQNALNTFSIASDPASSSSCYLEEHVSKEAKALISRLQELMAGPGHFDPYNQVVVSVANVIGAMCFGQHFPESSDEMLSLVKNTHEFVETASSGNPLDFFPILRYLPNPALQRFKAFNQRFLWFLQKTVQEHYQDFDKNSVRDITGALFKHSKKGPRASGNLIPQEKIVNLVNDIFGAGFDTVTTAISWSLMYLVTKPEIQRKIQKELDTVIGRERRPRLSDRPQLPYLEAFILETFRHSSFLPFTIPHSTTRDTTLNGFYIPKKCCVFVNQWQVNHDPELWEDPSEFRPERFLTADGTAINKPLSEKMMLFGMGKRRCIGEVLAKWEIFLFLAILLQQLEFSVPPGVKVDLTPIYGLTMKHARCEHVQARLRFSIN

MDA-MB-436 [18] = assay: Antiproliferation activity against human MDA-MB-436 cells expressing BRCA1 mutant incubated for 7 days by CellTiter-Glo luminescent cell viability assay; type: functional, cell-based; conditions: MDA-MB-436, 168 h; procedure, shortened: as §6
[19] = Oral bioavailability in ICR mouse at 10 mg/kg by LC-MS/MS analysis; type: ADME, organism-based; conditions: in vivo; procedure, shortened: as §5
[20] = Oral bioavailability in Sprague-Dawley rat at 5 mg/kg by LC-MS/MS analysis; type: ADME, organism-based; conditions: in vivo; procedure, shortened: as §4
[21] = Clearance in mouse liver microsomes; type: ADME, Microsome; conditions: read-out: CLH
[22] = Inhibition of PARylation in PBMC in patient with ovarian cancer at >= 10 mg BID during phase I study; type: functional, Homo sapiens; conditions: dose mg >=10
[23] = target: Solute carrier family 22 member 2, OCT2 (Homo sapiens) (UniProt O15244); assay: Inhibition of OCT2 (unknown origin) up to 50 uM; conditions: dose microM <=50
Chain of Solute carrier family 22 member 2, OCT2 (Homo sapiens) (O15244 whole entry, looked up): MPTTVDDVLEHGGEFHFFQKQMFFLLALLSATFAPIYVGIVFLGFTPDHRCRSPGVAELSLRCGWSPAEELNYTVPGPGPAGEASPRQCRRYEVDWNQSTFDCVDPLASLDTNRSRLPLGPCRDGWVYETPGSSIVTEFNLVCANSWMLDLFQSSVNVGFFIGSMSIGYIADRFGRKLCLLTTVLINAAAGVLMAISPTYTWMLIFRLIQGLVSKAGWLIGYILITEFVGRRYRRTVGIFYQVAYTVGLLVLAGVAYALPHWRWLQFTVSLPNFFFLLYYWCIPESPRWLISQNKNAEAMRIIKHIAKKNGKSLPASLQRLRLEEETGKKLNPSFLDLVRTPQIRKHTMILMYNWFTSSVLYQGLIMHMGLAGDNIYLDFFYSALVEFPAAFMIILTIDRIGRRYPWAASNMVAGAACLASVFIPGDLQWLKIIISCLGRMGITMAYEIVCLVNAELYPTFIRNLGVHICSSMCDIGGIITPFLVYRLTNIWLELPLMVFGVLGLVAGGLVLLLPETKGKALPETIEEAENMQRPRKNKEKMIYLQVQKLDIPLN

[24] = Tmax in Sprague-Dawley rat at 5 mg/kg, po by LC-MS/MS analysis; conditions: in vivo
[25] = Cmax in Sprague-Dawley rat at 5 mg/kg, po by LC-MS/MS analysis; conditions: in vivo
NCI-H209 [26] = assay: Antitumor activity against human NCI-H209 cells xenografted in BALB/c nude mouse assessed as inhibition of tumor growth at […], po BID for 28 days; conditions: time 28.0 day

## C[C@]12CCCN1CC1=NNC(=O)c3cc(F)cc4[nH]c2c1c34 [PAMIPARIB]
NCI-H209 [1]
  TGI: Active
[2]
  BPR: 19.1%
MDA-MB-436 [3]
  TGI: Dose-dependent effect
[4]
  BPR: 17.4%
[5]
  concentration at 1 h: 613 ng/g
[6]
  concentration at 4 h: 135 ng/g
[7]
  Activity: Non-Toxic
[8]
  concentration at 2 h: 1330 ng/mL
[9]
  pIC50: 4.71
BCRP
  inhibition at 30 µM: 43%
[10]
  Cmax: 502 ng/mL
[11]
  half-life: 2.07 h
[12]
  Vd: 6.92 L/kg
[13]
  clearance: 22.7 mL/min/kg
[14]
  Vd: 5.65 L/kg
[15]
  AUC: 1757 ng·h/mL
MDA-MB-231
  pEC50: < 5.00
[16]
  microsomal CLint: 7.2 µL/min/mg
[17]
  microsomal CLint: 7.9 µL/min/mg
Cytochrome P450 3A4
  pIC50: < 5.00
Cytochrome P450 1A2
  pIC50: < 5.00
MDA-MB-436 [18]
  pEC50: 7.97
[19]
  F: 98.7%
[20]
  bioavailability: 93.7%
[21]
  CLint scaled: 12.9 mL/min/kg
[22]
  inhibition (INH): >80%
[23]
  inhibition: inactive
[24]
  Tmax: 1 h
[25]
  Cmax: 861 ng/mL
NCI-H209 [26]
  TGI: inactive
